# Results taken from ChEMBL document CHEMBL4823248, “Pyrazole Agonist of the Apelin Receptor Improves Symptoms of Metabolic Syndrome in Mice” (J Med Chem, 2021).
# Key:
# Apelin receptor [1] = biological target: T1, Apelin receptor (Homo sapiens, UniProt P35414); assay: Agonist activity at human APJ receptor expressed in CHO cells assessed as inhibition of forskolin-induced cAMP accumulation measured after 30 mins by TR-FRET assay
# T1 sequence (P35414 whole entry): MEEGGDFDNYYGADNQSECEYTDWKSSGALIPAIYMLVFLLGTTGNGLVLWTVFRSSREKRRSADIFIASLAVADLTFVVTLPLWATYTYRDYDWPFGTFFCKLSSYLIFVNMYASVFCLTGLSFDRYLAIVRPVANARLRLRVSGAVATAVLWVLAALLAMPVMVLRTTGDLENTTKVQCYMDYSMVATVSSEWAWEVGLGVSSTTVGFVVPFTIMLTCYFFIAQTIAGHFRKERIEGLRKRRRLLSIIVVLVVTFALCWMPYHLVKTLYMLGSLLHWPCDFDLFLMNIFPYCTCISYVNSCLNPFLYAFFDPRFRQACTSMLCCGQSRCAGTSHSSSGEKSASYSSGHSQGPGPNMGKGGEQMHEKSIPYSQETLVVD
# Apelin receptor [2] = biological target: T1, Apelin receptor; assay: Agonist activity at human AGTRL1 expressed in CHO-K1 cells assessed as induction of beta-arrestin 2 recruitment incubated for 90 mins by PathHunter assay; format: functional, cell-based
# [3] = Half life in human pooled liver microsomes at 1 uM incubated up to 120 mins in presence of NADPH by LC-MS analysis; format: ADME, Microsome
# [4] = Intrinsic clearance in human pooled liver microsomes at 1 uM incubated up to 120 mins in presence of NADPH by LC-MS analysis; format: ADME, Microsome; conditions: read-out: CLH
# [5] = Half life in CD-1 mouse plasma at 15 mg/kg, ip measured up to 24 hrs by LC-MS/MS analysis; format: ADME, organism-based
# Method in brief: (§1)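 Male CD-1 mice, about 10 weeks old, acclimated 72 h. Single 15 mg/kg IP dose formulated in modified citrate buffer (pH 6). Animals sacrificed at 0.5, 1, 2, 4, 8 and 24 h to collect plasma and brain samples. Cmax, AUC_all, CL and T1/2 determined.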
# [6] = AUC in CD-1 mouse plasma at 15 mg/kg, ip measured up to 24 hrs by LC-MS/MS analysis; format: ADME, organism-based; design: route intraperitoneal, dose 15 mg/kg, time <=24
# Method in brief: as §1
# [7] = biological target: Voltage-gated inwardly rectifying potassium channel KCNH2 (Homo sapiens, UniProt Q12809); assay: Displacement of [3H]astemizole from human ERG at 10 uM measured after 60 mins by scintillation counter method; conditions: 1 h
# Method in brief: (§2)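 Competition binding using 4 μg hERG-expressing membranes with ~3 nM [3H]astemizole for 60 min in pH 7.4 HEPES buffer with 0.1% BSA. Terminated by filtration onto polyethyleneimine-soaked GF/B filters, washed with ice-cold buffer, and counted with scintillant. At least two runs in duplicate.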
# [8] = biological target: T2, Type-1 angiotensin II receptor (Homo sapiens, UniProt P30556); assay: Agonist activity at Galphaq16-fused human AGTR1 expressed in CHO cells assessed as stimulation of Ca2+ mobilization incubated for 1 hr by Calcium 5-dye based fluorescence based assay; format: functional, cell-based
# T2 sequence (P30556 whole entry): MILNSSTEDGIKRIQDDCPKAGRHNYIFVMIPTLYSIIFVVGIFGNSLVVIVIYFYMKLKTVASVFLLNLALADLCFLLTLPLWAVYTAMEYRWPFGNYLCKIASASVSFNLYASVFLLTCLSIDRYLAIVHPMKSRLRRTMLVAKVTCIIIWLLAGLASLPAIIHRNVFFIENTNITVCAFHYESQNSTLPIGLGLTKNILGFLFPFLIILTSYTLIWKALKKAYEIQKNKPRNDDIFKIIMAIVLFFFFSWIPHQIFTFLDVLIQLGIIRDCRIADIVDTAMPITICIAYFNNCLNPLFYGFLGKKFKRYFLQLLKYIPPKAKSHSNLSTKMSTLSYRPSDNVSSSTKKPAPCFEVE
# Method in brief: (§3)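 CHO cells stably co-expressing Gαq16 with mouse APJ or human AGTR1; 20,000 hAGTR1 cells per well, plated 24 h at 37 °C. Loaded 1 h at 37 °C with Calcium 5 dye in HBSS buffer with 20 mM HEPES, 1% BSA, 10 μM probenecid, 1% DMSO final. Stimulated with compounds at various concentrations; fluorescence read on FLIPR Tetra. Duplicate, 2−3 runs.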
# Apelin receptor [9] = biological target: T3, Apelin receptor (Mus musculus, UniProt Q9WV08); assay: Agonist activity at Galphaq16-fused mouse APJ receptor expressed in CHO cells assessed as stimulation of Ca2+ mobilization incubated for 1 hr by Calcium 5-dye based fluorescence based assay; format: cell-based
# T3 sequence (Q9WV08 whole entry): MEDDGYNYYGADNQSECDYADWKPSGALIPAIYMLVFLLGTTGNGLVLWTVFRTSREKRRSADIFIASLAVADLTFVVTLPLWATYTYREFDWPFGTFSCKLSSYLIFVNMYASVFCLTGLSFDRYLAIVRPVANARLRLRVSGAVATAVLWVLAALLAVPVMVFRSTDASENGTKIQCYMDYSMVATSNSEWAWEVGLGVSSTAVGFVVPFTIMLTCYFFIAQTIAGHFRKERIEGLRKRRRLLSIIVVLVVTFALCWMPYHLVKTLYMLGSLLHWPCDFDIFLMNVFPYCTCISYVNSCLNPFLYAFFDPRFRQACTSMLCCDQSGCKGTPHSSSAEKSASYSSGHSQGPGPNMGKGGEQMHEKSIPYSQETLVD
# Method in brief: as §3
# [10] = Half life in CD-1 mouse brain at 15 mg/kg, ip measured up to 24 hrs by LC-MS/MS analysis; format: ADME, organism-based
# Method in brief: as §1
# [11] = Kinetic solubility of the compound in pH 7.4 PBS buffer measured after 2 hrs by LC-MS/MS analysis; format: physicochemical; conditions: read-out: Kinetic_solubility
# Method in brief: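 20 mM DMSO stock diluted into PBS pH 7.4 to a targeted 400 μM. Agitated 2 h at room temperature, filtered through 1 μm glass fiber, and eluate diluted 400-fold in acetonitrile/water (1:1) for analysis.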
# [12] = Clearance in CD-1 mouse plasma at 15 mg/kg, ip measured up to 24 hrs by LC-MS/MS analysis; format: ADME, organism-based
# Method in brief: as §1
# [13] = AUC in CD-1 mouse brain at 15 mg/kg, ip measured up to 24 hrs by LC-MS/MS analysis; format: ADME, organism-based; design: route intraperitoneal, dose 15 mg/kg, time <=24
# Method in brief: as §1
# [14] = Cmax in CD-1 mouse brain at 15 mg/kg, ip measured up to 24 hrs by LC-MS/MS analysis; format: ADME, organism-based; design: route intraperitoneal, dose 15 mg/kg, time <=24
# Method in brief: as §1
# hERG (KCNH2) = hERG (KCNH2) (Homo sapiens, UniProt Q12809); assay: Displacement of [3H]astemizole from human ERG at 10 uM measured after 60 mins by scintillation counter method relative to control; conditions: probe [3H]astemizole
# Method in brief: as §2
# [15] = Protein binding in human plasma at 10 uM measured after 4 hrs by LC-MS/MS analysis; format: ADME, cell-free; conditions: read-out: PPB (converted)
# Method in brief: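 Human plasma spiked at 10 μM, dialyzed against phosphate/NaCl buffer by rapid equilibrium dialysis for 4 h at 37 °C with shaking at 100 rpm. Samples matrix-matched, protein precipitated with cold acetonitrile/formic acid, and analyzed by LC−MS/MS. Three independent samples.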
# [16] = Cmax in CD-1 mouse plasma at 15 mg/kg, ip measured up to 24 hrs by LC-MS/MS analysis; format: ADME, organism-based; design: route intraperitoneal, dose 15 mg/kg, time <=24
# Method in brief: as §1
# Voltage-gated inwardly rectifying potassium channel KCNH2, sequence (Q12809 whole entry): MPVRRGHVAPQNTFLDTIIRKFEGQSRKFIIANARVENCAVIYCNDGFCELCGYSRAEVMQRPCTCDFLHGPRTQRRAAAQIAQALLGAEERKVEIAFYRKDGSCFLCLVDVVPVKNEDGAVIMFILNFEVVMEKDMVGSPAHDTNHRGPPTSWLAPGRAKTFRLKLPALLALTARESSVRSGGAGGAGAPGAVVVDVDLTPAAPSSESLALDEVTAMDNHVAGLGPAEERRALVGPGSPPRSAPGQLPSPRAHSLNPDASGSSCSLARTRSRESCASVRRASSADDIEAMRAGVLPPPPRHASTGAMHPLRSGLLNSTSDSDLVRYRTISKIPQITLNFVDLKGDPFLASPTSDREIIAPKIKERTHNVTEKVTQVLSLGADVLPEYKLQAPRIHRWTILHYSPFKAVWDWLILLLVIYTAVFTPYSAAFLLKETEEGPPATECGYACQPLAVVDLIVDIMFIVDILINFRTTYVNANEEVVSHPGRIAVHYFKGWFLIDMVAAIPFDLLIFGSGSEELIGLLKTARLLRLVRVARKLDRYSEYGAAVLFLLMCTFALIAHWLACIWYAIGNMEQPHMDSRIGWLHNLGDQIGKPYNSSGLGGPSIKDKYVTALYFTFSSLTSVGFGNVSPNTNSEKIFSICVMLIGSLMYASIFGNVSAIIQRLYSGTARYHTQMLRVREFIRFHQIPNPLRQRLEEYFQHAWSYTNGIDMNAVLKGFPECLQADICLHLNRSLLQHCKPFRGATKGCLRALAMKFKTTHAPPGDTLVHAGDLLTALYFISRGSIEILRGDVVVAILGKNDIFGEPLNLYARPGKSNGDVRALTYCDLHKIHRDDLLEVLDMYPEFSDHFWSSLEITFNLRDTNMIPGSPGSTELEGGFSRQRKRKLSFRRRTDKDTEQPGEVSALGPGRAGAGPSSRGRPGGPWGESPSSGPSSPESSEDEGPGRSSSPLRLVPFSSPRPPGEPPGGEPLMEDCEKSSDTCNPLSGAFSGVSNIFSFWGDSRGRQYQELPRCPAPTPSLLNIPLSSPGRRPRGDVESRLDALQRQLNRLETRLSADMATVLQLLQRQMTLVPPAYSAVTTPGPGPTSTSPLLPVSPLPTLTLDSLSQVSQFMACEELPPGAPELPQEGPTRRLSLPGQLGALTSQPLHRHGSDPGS
# hERG (KCNH2), sequence (Q12809 whole entry): as above
EC50 (Apelin receptor [1]),EC50 (Apelin receptor [2]),half-life at 1 µM [3],CLint scaled at 1 µM [4],Structure (SMILES),further results
8 nM,159 nM,38 min,32.4 mL/min/kg,COc1cccc(OC)c1-c1cc(C(=O)N[C@@H](CCN2CCCCCC2)CC(=O)NC2CCC2)nn1C1CCCC1.Cl,
,,38 min,32.4 mL/min/kg,COc1cccc(OC)c1-c1cc(C(=O)N[C@@H](CCN2CCCCC2)CC(=O)NC2CC(F)(F)C2)nn1C1CCCC1,
237 nM,1350 nM,17 min,73.1 mL/min/kg,COc1cccc(OC)c1-c1cc(C(=O)N[C@@H](CCN2CCOCC2)CC(=O)NC2CCC2)nn1C1CCCC1.Cl,
,,62 min,20 mL/min/kg,COc1cccc(OC)c1-c1cc(C(=O)N[C@@H](CCN2CCCCC2)CC(=O)NC2CCC2)nn1C1CCCC1.Cl,"half-life [5]: 162 min; AUC at 24 h [6]: 3000 ng·h/mL; inhibition (INH) [7]: Not Active; EC50 [8]: > 10000 nM; EC50 (Apelin receptor [9]): 22 nM; half-life [10]: 804 min; solubility kinetic at 2 h [11]: 192 µM; CL/F [12]: 83 mL/min/kg; AUC at 24 h [13]: 1080 ng·h/mL; Cmax [14]: 103 ng/mL; inhibition at 1 h, 10 µM (hERG (KCNH2)): < 50%; fraction unbound at 4 h, 10 µM [15]: 0.09; Cmax [16]: 1580 ng/mL"

# Further lines, the compound ahead of its results:
Structure (SMILES),EC50 (Apelin receptor [1]),EC50 (Apelin receptor [2]),half-life at 1 µM [3],CLint scaled at 1 µM [4],further results
COc1cccc(OC)c1-c1cc(C(=O)N[C@@H](CCN2C(C)CCCC2C)CC(=O)NC2CCC2)nn1C1CCCC1.Cl (some centres undefined),33 nM,459 nM,52 min,23.9 mL/min/kg,
COc1cccc(OC)c1-c1cc(C(=O)N[C@@H](CCN2CCCCC2)CC(=O)Nc2nnn[nH]2)nn1C1CCCC1,,,24.2 min,25.8 mL/min/kg,
COc1cccc(OC)c1-c1cc(C(=O)N[C@@H](CCN2CCCCC2)CC(=O)N(C)C2CCC2)nn1C1CCCC1,105 nM,326 nM,37 min,33.3 mL/min/kg,
COc1cccc(OC)c1-c1cc(C(=O)N[C@@H](CCN2CCCCC2)CC(=O)N(C)c2nccs2)nn1C1CCCC1,5 nM,14 nM,37 min,33.4 mL/min/kg,
COCCN(C)C(=O)C[C@H](CCN1CCCCC1)NC(=O)c1cc(-c2c(OC)cccc2OC)n(C2CCCC2)n1,2410 nM,> 10000 nM,,,
COc1cccc(OC)c1-c1cc(C(=O)N[C@@H](CCN2CCCCC2)CC(=O)Nc2nccs2)nn1C1CCCC1,1 nM,,27 min,46.7 mL/min/kg,
COc1cccc(OC)c1-c1cc(C(=O)N[C@@H](CCN2CCCCC2)Cc2nnc[nH]2)nn1C1CCCC1,134 nM,523 nM,33 min,37.8 mL/min/kg,
CC(C)NCC(O)COc1cccc2ccccc12 (centres undefined) [PROPRANOLOL],,,,,"fraction unbound at 4 h, 10 µM [15]: 0.39"
